# In ChEMBL document CHEMBL1147441, “A new series of potent oxindole inhibitors of CDK2” (Bioorg Med Chem Lett, 2004):
# How the values were obtained:
# [1] = target: Cyclin-dependent kinase 2/cyclin E (Homo sapiens, UniProt P24941); experiment: In vitro inhibition of recombinant Cyclin Dependent Kinase-2/Cyclin E.; assay type: protein-complex assay
# SW480 = experiment: In vitro inhibition of SW480 (human colon cancer) cell proliferation.; assay type: functional, cell-based
# Outline: (§1)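 MTT-based proliferation assay run on tumour cells. IC50 values were taken from a single experiment.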
# MDA-MB-435 = experiment: In vitro inhibition of MDA MB 435 (human breast cancer) cell proliferation.; assay type: functional, cell-based; outline: as §1
IC50 [1],IC50 (SW480),IC50 (MDA-MB-435),SMILES
18 nM,549 nM,1070 nM,CCN[C@H](C#Cc1c(F)ccc2c1/C(=C/c1[nH]ccc1OC)C(=O)N2)[C@@H](C)O
21 nM,566 nM,1160 nM,CCN[C@H](C#Cc1c(F)ccc2c1/C(=C/c1[nH]ccc1OC)C(=O)N2)CO
2 nM,40 nM,31 nM,COc1cc[nH]c1/C=C1\C(=O)Nc2ccc(F)c(C#C[C@@H]3CCCN3)c21
9 nM,210 nM,300 nM,COc1cc[nH]c1/C=C1\C(=O)Nc2ccc(F)c(C#C[C@@H](N)[C@@H](C)O)c21
5 nM,90 nM,110 nM,COc1cc[nH]c1/C=C1\C(=O)Nc2ccc(F)c(C#C[C@@H]3C[C@H](O)CN3)c21
95 nM,967 nM,1270 nM,COc1cc[nH]c1/C=C1\C(=O)Nc2ccc(F)c(C#C[C@H](CO)NCCO)c21
